Assay outcomes as filed in PubChem BioAssay.
Hits are enriched below; roughly 0.79% of the tested compounds scored in any of these assays.
hIAP act – human IAP activation | activation factor at 10 µM | P09923 | actives 0.16% (n = 330,000) | purified human IAP, CDP-Star luminescence, 30 min; stronger effect = higher value; 1 = vehicle-only enzyme, 0 = enzyme-free background;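 active means activation factor of the enzyme at least 2-fold when tested at 20 µM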
Target sequence (P09923 whole entry, looked up): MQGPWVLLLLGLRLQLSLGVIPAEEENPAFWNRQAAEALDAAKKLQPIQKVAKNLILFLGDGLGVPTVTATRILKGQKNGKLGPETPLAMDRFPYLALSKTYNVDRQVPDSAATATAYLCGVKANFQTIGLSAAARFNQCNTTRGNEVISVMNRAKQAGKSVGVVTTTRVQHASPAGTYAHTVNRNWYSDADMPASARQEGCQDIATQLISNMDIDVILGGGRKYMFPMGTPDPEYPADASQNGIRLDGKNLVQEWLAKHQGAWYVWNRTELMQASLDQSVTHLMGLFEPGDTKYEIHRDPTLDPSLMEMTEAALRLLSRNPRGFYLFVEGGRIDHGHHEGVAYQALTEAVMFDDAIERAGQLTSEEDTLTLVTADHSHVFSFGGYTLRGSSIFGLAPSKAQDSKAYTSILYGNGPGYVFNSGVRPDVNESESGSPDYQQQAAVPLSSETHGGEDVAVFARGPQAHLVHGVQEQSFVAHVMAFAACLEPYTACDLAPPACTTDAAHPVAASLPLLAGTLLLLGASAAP
mIAP activ – mouse IAP activation; muIAP, CDP-Star luminescence, 30 min; stronger effect = higher value; 1 = vehicle-only enzyme signal, 0 = enzyme-free wells; activation factor at 10 µM; actives 0.24% (n = 330,000); AID 2805;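 active means activation factor of at least 2 at 20 µM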
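Assay system: mouse IAP enzyme / Compound: DMSO-dissolved test compounds / Timing: 30 min, room temperature / Measured by: luminescence from enzymatic CDP-Star hydrolysis / Control set: DMSO-only wells, enzyme-free buffer wells as negative control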
mIAP inh – blocks mouse intestinal alkaline phosphatase. inhibition, % at 10 µM. purified mouse IAP, CDP-Star luminescence, 30 min. actives 0.2% (n = 330,000);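 active means inhibition of at least 40% at 10 µM in the primary screen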
bIAP inh – blocks bovine intestinal alkaline phosphatase activity; 190,000 tested, under 10 active; inhibition, % at 20 µM; purified bovine IAP, CDP-star luminescence, 30 min;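 active means over 50% inhibition of intestinal alkaline phosphatase at 20 µM in the single-dose screen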
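Assay system: bovine IAP enzyme; medium: DEA buffer 100 mM, pH 9.8, with MgCl2 1.0 mM, ZnCl2 0.02 mM; doses: 20 µM single dose; incubation: enzyme reaction for 30 min at room temperature; detection: CDP-star luminescence signal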
hIAP inh – human IAP inhibition; P09923; purified IAP, CDP-Star luminescence, 30 min; inhibition, % at 10 µM; actives 0.12% (n = 330,000);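 active means inhibition reaching a set limit with compound at 10 µM in the primary screen, cut at about 35% in these data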
bIAP act – increases bovine intestinal alkaline phosphatase activity; purified bovine IAP, CDP-star luminescence, 30 min; stronger effect = higher value; fold of DMSO-control signal, blank-subtracted; activation factor at 20 µM; AID 1016; actives 0.17% (n = 200,000);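 active means activation factor of 2 or more at 20 µM, a signal rise over negative controls twice the positive control's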
mIAP inh confirm – mouse IAP inhibition confirmation; shares compounds with mIAP inh; purified mouse IAP, CDP-Star luminescence, 30 min; actives 4.7% (n = 11,000); inhibition, % at 10 µM;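 active means inhibition of at least 40% at 10 µM in either of the two replicates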
Hits are given with their value; – = inactive; · = no result shown.

SMILES | hIAP act | mIAP activ | mIAP inh | bIAP inh | hIAP inh | bIAP act | mIAP inh confirm
Cc1cccc(NC(=O)CSc2nc(C)c(CC(=O)c3ccc(Br)cc3)c(C)c2C#N)c1C | – | – | – | – | – | – | ·
CC(C)(C)OC(=O)N1CCC(NC(=O)c2[nH]cnc2C(=O)Nc2ccc(Cl)cc2)CC1 | – | – | – | · | – | · | ·
N#CC1=C2SCN(c3ccccc3)CN2C(=O)CC1c1cccs1 (stereo not drawn) | – | – | – | – | – | – | ·
CCS(=O)(=O)n1nc(-c2ccco2)nc1SC | – | – | – | – | – | – | 36
C(=Nc1cccc2c(N=Cc3ccco3)cccc12)c1ccco1 | – | – | 48 | – | – | – | 41
CCc1cccc(C)c1NC(=O)C1CCCN(S(C)(=O)=O)C1 (stereo not drawn) | – | – | – | · | – | · | ·
O=C1c2ccccc2-c2onc3c(N4CCN(CCO)CC4)cc(N4CCN(C(=O)c5ccco5)CC4)c1c23 | – | – | – | · | – | · | ·
CCc1ccccc1NC(=O)Cn1c(=O)n(-c2ccc(CC(=O)NCC3CCCO3)cc2)c(=O)c2ccccc21 (stereo not drawn) | – | – | – | – | – | – | ·
Cc1ccc(C2CC(=O)N3CN(c4ccc(Br)cc4)CSC3=C2C#N)o1 (stereo not drawn) | – | – | 61 | – | – | – | 63
CCN(CC)S(=O)(=O)c1cccc(NC(=O)Nc2cccc(C(F)(F)F)c2)c1 | – | 7.4 | – | – | – | – | –
Cc1cc(/C=C2\SC(=S)NC2=O)c(C)n1C | – | – | 59.4 | – | – | – | 62.2
CCN1CCCC(OC(=O)c2cc(-c3ccccc3Cl)nc3ccccc23)C1 (stereo not drawn) | – | – | – | – | – | – | ·
CC(=O)Nc1nc(-c2cccs2)cs1 | – | – | – | – | – | – | ·
N#CCC(=O)N/N=C/c1ccc(Cl)cc1 | – | – | – | · | – | · | ·
CCOc1ccc(N2CSC3=C(C#N)C(c4ccco4)CC(=O)N3C2)cc1 (stereo not drawn) | – | – | 74 | – | – | – | 81
COc1ccc(C(=O)NC(C)C2CC3CCC2C3)c(OC)c1 (stereo not drawn) | – | – | – | · | – | · | ·
COc1ccc(CNC(=O)Nc2cccc(C(F)(F)F)c2)cc1OC | – | 2.2 | – | – | – | – | –
NC1=NN=C(N2N=C(c3ccccc3)CC2(O)C(F)(F)F)n2ncnc2C1 (stereo not drawn) | – | – | – | – | – | – | ·
C[C@]12C=CC(=O)C=C1CC[C@@H]1C2C(O)C[C@@]2(C)C1CC[C@]2(O)C(=O)COC(=O)CCC(=O)NC(CC(=O)O)C(=O)O (stereo partly drawn) | – | – | – | · | – | · | ·
O=C(Nc1cc(Cl)cc(Cl)c1)Nc1cnccn1 | – | 2.47 | – | · | – | · | –
N#CCn1cc(/C=N/NC(=O)c2cc3c(ccc4ccccc43)o2)c2ccccc21 | – | – | – | · | – | · | ·
Cc1ccc(N(CC(O)CN2C(=O)NC(C)(C)C2=O)S(=O)(=O)c2ccc(C)cc2)cc1 (stereo not drawn) | – | – | – | · | – | · | ·
COc1cccc(C(C)NC(=O)Nc2cccc(C(F)(F)F)c2)c1 (stereo not drawn) | – | 5.3 | – | – | – | – | –
CCOC(=O)CN1C(=O)/C(=C2\SC(=S)N(NC(=O)c3cccnc3)C2=O)c2ccccc21 | – | – | 52 | · | – | · | 53
Cc1c(C)c2c(OCC(=O)NCc3ccccn3)cc3c(c2oc1=O)CCC(C)(C)O3 | – | – | – | · | – | · | ·
SMILES | hIAP act | mIAP activ | mIAP inh | bIAP inh | hIAP inh | bIAP act | mIAP inh confirm
CC(OC(=O)CCc1nc2ccccc2c(=O)[nH]1)C(=O)c1ccc(C(C)(C)C)cc1 (stereo not drawn) | – | – | – | – | – | – | ·
O=C(O)CC(C(=O)O)N1C(=O)/C(=C/C=C/c2ccco2)SC1=S (stereo not drawn) | – | – | 74 | · | – | · | 80
Cn1c(/C(C#N)=C(\O)c2cc(Cl)sc2Cl)nc2ccccc21 | – | – | – | · | – | · | ·
c1ccc(-c2nnc(CN3CCCCC3)o2)cc1 | – | – | – | · | – | · | ·
Cc1cc(/C=C2\SC(=S)NC2=O)c(C)n1-c1ccccc1 | – | – | 43.4 | · | – | · | 48.3
O=S(=O)(c1cc(O)ccc1O)c1cccc2c(S(=O)(=O)c3cc(O)ccc3O)cccc12 | – | – | 65 | · | – | · | 58
S=C(NCc1ccc(Cl)cc1)Nc1ccccc1 | – | – | – | – | – | – | ·
CCCn1ncc(CN2CCC(C(=O)Nc3cccc(-c4cccc(F)c4)c3)CC2)c1C | – | 5.26 | – | · | – | · | –
COc1cc(OC)c2c(c1O)OC(c1ccccc1)CC2=O (stereo not drawn) | – | – | 53.7 | – | – | – | 62.2
